Compound activity: PubChem BioAssay, several laboratories
NR3A LBD binder – modulates the human NR3A ligand-binding domain. Tm shift relative to glycine control, % at 25 µM. hit rate 2.5% among 340,000. NR3A LBD differential scanning fluorimetry, Tm shift; 0% = protein alone, 100% = glycine-bound protein;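 active = melting temperature shift of at least 10% of the positive control shift, at one fixed dose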
MPTP inh – blocks calcium-induced mitochondrial swelling; isolated mouse mitochondria, Ca2+ swelling absorbance, 30 min; inhibition, % at 10 µM; hit rate 1.4% among 360,000; AID 602449;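 active = inhibition of 50% or more, scaled per plate between neutral and stimulator controls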;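 also: 0% = DMSO wells given calcium and 100% = 1 mM EGTA wells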
CHOP inhibitor – CHOP inhibition in unfolded protein response; inhibition, % at 10 µM; AID 2732; hit rate 3.8% among 220,000; CHO-K1 CHOP-promoter luciferase, tunicamycin-induced, 15-18 h;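 active = compounds that reduced the stress-induced luciferase reporter signal by more than about 70% of percent inhibition, limit read from the data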;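 also: 0% = tunicamycin plus vehicle and 100% = wells without tunicamycin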
UPR CHOP act – activators of apoptotic arm of unfolded protein response (CHOP); CHO-CHOP luciferase reporter, UPR activation, luminescence; percent of tunicamycin response over DMSO baseline; activation, % at 10 µM; hit rate 0.34% among 330,000;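 active = at 10 µM dose, activation of 40% or more, normalized to positive control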;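 also: 100% = tunicamycin at 10 µg/mL and 0% = DMSO alone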
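System: CHO-CHOP luciferase reporter cell line; amount: 500 cells/well; buffer or medium: F12 medium containing 10% fetal bovine serum; incubation: 6 h compound exposure at 37 °C after overnight seeding; measured by: luciferase luminescence after 10 min with Steady-Glo reagent; evaluation: % reporter activation, DMSO baseline versus tunicamycin full activation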
XBP1 UPR activ – activators of adaptive arm of unfolded protein response (XBP1). CHO-XBP1 luciferase reporter, IRE1-XBP1 UPR activation, luminescence; percent of tunicamycin response, DMSO as zero. activation, % at 20 µM. hit rate 0.33% among 330,000. AID 463104;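 active = versus positive control, 20 µM dose yields 30% or more activation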;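 also: 100% = tunicamycin at 10 µg/mL and 0% = DMSO only wells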
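Material – CHO cell line with stable XBP1 luciferase reporter · Buffer or medium – F12 plus 10% FBS · Compound – single point, 20 µM final compound, 1% DMSO · Schedule – 16-18 h cell attachment at 37 °C, then 6 h compound exposure · Signal – Steady-Glo luminescence read · Benchmarks – high control tunicamycin 10 µg/mL final, low control DMSO vehicle only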
aDG glyco up – alpha-DG glycosylation activation. hit rate 0.22% among 360,000. activation, % at 10 µM. AID 624168. Pro5-aDG cells, alpha-DG glycosylation AlphaScreen (IIH6); 0% Pro5, 100% B10-LARGE cell signal;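 active = activation of at least 8% versus controls, or a plate z-score of at least 8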;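 also: Pro5 are CHO cells carrying HIG-tagged alpha-DG that lacks glycosylation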
MPTP counter – mitochondrial membrane potential, counter-screen; inhibition, % at 10 µM; isolated mitochondria, Rhodamine 123 fluorescence; hit rate 78% among 5,000; shares compounds with MPTP inh; in the data active = inhibition above about 22%;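 also: 0% = DMSO vehicle and 100% = positive control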
MPTP swell DR – MPTP inhibition, dose response swelling confirmation; shares compounds with MPTP inh; isolated mitochondria swelling, absorbance; IC50, µM; hit rate 58% among 780; in the data active = IC50 below about 20 µM
MPTP counter DR – active in counter-screen for permeability transition pore inhibitors | shares compounds with MPTP inh | isolated mitochondria counterscreen, fluorescence read-out | IC50, µM | hit rate 49% among 780 | AID 651564; in the data active = IC50 below about 80 µM
Numbers without * were called inactive; i = inactive; . = not tested or not shown; ! = a repeat was not active. Sampled rows, rich in hits. Any-hit rate of the full collection: about 5.6%.

SMILES	NR3A LBD binder	MPTP inh	CHOP inhibitor	UPR CHOP act	XBP1 UPR activ	aDG glyco up	MPTP counter	others
O=C(NC1CCCCC1)C(c1ccc(F)cc1)N(CCCN1CCOCC1)C(=O)c1ccc(CN2CCOCC2)o1 (stereo unspecified)	-2	0	.	1	-5	0	.
Cc1cnc(C(=O)OCC(=O)NCc2ccc(Cl)cc2)cn1	-2	-1	.	0	2	0	.
O=C(Nc1cc(Cl)ccc1O)c1snnc1-c1ccccc1	5	94*	82*	0	1	0	91*
COC(=O)CNC(=O)c1cc(-c2ccncc2)nc2c(C)c(Cl)ccc12	-5	1	13	0	-2	1	.
O=C(COC(=O)CC1CCCC1)Nc1ccccc1[N+](=O)[O-]	2	-1	.	0	-3	0	.
O=C(O)COCC(=O)NCc1nc(-c2ccc(C(F)(F)F)cc2)no1	1	1	1	0	2	0	.
O=C(Nc1ccncc1)c1cccc(S(=O)(=O)N2CCc3ccccc32)c1	-2	96*	.	4	-2	2	94*
CCOC(=O)C1(CCOc2ccccc2)CCN(Cc2ccc(OC)c(COC)c2)CC1	-2	86*	.	2	-2	0	74*
Cc1ccc(S(=O)(=O)N2CCCCC2)cc1NCC(=O)Nc1ccc(Br)cc1F	.	66*	.	.	.	2	94*
CCCCN(C(=O)CN1CCOCC1)c1c(N)n(CC(C)C)c(=O)[nH]c1=O	0	0	-11	1	1	0	.
CCc1ccc(NC(=O)[C@H](Cc2c[nH]c3ccccc23)NC(=O)[C@@H]2Cc3ccccc3CN2)cc1	-2	72*	.	6	0	0	-16	MPTP swell DR=7.6*;MPTP counter DR=>80
CC[C@H](C)[C@@H](CN[C@H](C)CNC)NCCC(c1ccccc1)c1ccccc1	-3	101*	.	-1	-1	0	-17	MPTP swell DR=3.8*;MPTP counter DR=>80
CCOC(=O)c1nc(NNC(=O)c2ccc([N+](=O)[O-])cc2)sc1C	-7	78*	.	-3	-5	0	67*
Cc1ccc(NC(=O)c2ccccc2)cc1	6	2	-48	3	3	0	.
COC(=O)Cc1ccc(NC(=S)NCCSc2ccc(Cl)cc2)cc1	-2	63*	23	2	-4	0	77*
O=C(O)c1ccc(N/N=C/c2cc(Br)cs2)cc1	-25	0	.	-5	-8	0	.
COc1ccc(C2CC(C(C)(C)C)=NN2c2ccc(S(N)(=O)=O)cc2)cc1 (stereo unspecified)	-5	3	.	3	2	0	.
CCCC[C@H](CN[C@@H](CNC)[C@H](C)CC)NCCC12CCC(CC1)C2	5	100*	.	4	2	1	-17	MPTP swell DR=6.1*;MPTP counter DR=>80
S=C(Nc1ccc(Br)cc1)N1CCn2cccc2C1c1cccnc1 (stereo unspecified)	-25	97*	30	.	.	0	92*
CCOC(=O)/C(=N\Nc1ccc(OC)cc1)c1csc(Nc2ccccc2)n1	1	8	-28	2	26	0	.
CC(=O)Nc1cc(-c2ccccc2)nn1Cc1ccc(Cl)cc1	0	3	5	2	1	0	.
Cc1cccc(N2CCN(S(=O)(=O)c3ccc4c(c3)CCCN4C(=O)C3CCC3)CC2C)c1 (stereo unspecified)	1	0	.	0	-5	0	.
Cc1cc(OCC(=O)NCC(C)C)cc(C)c1Br	1	-1	27	3	0	0	.
CCCCNc1c(-c2ccc(OC)c(SC(C)CC)c2)nc2ccc(C)cn12 (stereo unspecified)	-39	59*!	.	-6	-10	1	99*
CCN(CC(=O)NCc1ccc(F)cc1)C(=O)COc1ccccc1[N+](=O)[O-]	0	-1	.	0	-3	0	.
SMILES	NR3A LBD binder	MPTP inh	CHOP inhibitor	UPR CHOP act	XBP1 UPR activ	aDG glyco up	MPTP counter	others
Cc1cccc(Nc2nnc(SCc3cn4ccsc4n3)s2)c1	-4	76*	20	-2	-1	0	-1	MPTP swell DR=>100;MPTP counter DR=>80
Cc1nn(C)c(C)c1CN(C)S(=O)(=O)c1ccc2ccccc2c1	-1	110*	52	5	1	6.5*	102*
CC(C)n1c(O)c(N=NC(=O)C2COc3ccccc3O2)c2ccccc21 (stereo unspecified)	-3	-3	42	0	13	0	.
CSc1cccc(NC(=O)/C=C/c2ccccc2)c1	17*	52*	51	7	5	0	53*
CCC(O)C1CCN(C(=O)c2cc(COc3ccc4ncccc4c3)on2)CC1 (stereo unspecified)	-1	92*	66	2	-3	7	102*
COc1ccccc1N(C)C(=O)c1cc(S(=O)(=O)N2CCCC2)cn1C	0	0	.	2	0	0	.
Cc1ccc(NC(=O)CSc2ncnc3ccccc23)cc1S(=O)(=O)N1CCCCCC1	-1	62*	70*	3	-2	1	81*
CC(C)Cn1c(=O)c2c(nc3n2CC(C)CN3Cc2ccccc2)n(C)c1=O (stereo unspecified)	-3	1	.	0	-1	0	.
Cc1ccc(C(=O)N(CC(=O)Nc2ccc(Cl)c(Cl)c2)Cc2ccco2)cc1	6	53*	58	-1	-4	1	71*
O=C(c1cccc(Cl)c1)N1CCC(=O)N([C@H](COCc2cccc(Cl)c2)Cc2ccccc2)CC1	.	-2	.	.	.	0	.
O=S(=O)(c1ccc(Br)s1)N1CCN(c2ccnc3cc(Cl)ccc23)CC1	1	65*	32	0	-1	1	36*
CN(C(=O)COC(=O)c1ccc(F)c(S(=O)(=O)N2CCOCC2)c1)C1CCS(=O)(=O)C1 (stereo unspecified)	3	-2	.	0	-1	0	.
O=C(Nc1ccc(F)cc1)c1nc(S(=O)(=O)Cc2ccccc2)ncc1Cl	0	0	.	-9	-11	0	.
Cc1ccc2c(c1)c1c(n2CC(O)CNC2CCCCC2)CCCC1 (stereo unspecified)	0	80*	94*	4	11	0	-20
O=C(C1CCC(=O)N(C2CC2)C1)N1CCC(Oc2cccc(F)c2)CC1 (stereo unspecified)	0	1	.	0	-1	0	.
C/C(=N\NC(=O)c1ccc(-c2ccccc2)cc1)C1C(=O)c2ccccc2C1=O	6	76*	30	0	3	0	43*
